Values after ≈ are worked out from the molar mass of the structure shown. Active and inactive are the calls of the source. The rule behind the calls is not given here.
Columns and labels:
[1] = system: NIH3T3; test: Cytotoxicity against mouse NIH/3T3 cells measured after 48 hrs by MTT assay; format: cell-based; conditions: NIH3T3, 48 h
[2] = molecular target: 5-hydroxytryptamine receptor 1A (Homo sapiens) (UniProt P08908); test: Displacement of [3H]-8-OH-DPAT from human recombinant 5HT1A receptor expressed in stable CHO cells at 10 uM incubated for 90 mins by microbeta scintillation counting method; format: cell-based
How it was run: (§1)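 Primary radioligand binding screen run by the NIMH Psychoactive Drug Screening Program, with one test level of 10 μM. The read-out was inhibition of radioligand binding at each receptor.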

[3] = molecular target: 5-hydroxytryptamine receptor 1D (Homo sapiens) (UniProt P28221); test: Displacement of [3H]-5-CT from human recombinant 5HT1D receptor expressed in HEKT cells at 10 uM incubated for 90 mins by microbeta scintillation counting method; format: cell-based; how it was run: as §1
[4] = molecular target: Alpha-1D adrenergic receptor (Homo sapiens) (UniProt P25100); test: Displacement of [3H]-8-OH-DPAT from human recombinant alpha1D adrenergic receptor at 10 uM incubated for 90 mins by microbeta scintillation counting method; how it was run: as §1
[5] = molecular target: Beta-2 adrenergic receptor (Homo sapiens) (UniProt P07550); test: Displacement of [125I]-CGP12177 from recombinant human beta2 adrenergic receptor expressed in HEK Flp-In cells measured after 90 mins by microbeta scintillation counting method; format: cell-based
[6] = molecular target: Beta-3 adrenergic receptor (Homo sapiens) (UniProt P13945); test: Displacement of [3H]-CGP12177 from human recombinant adrenergic beta3 receptor expressed in Flp-In HEK cells incubated for 90 mins by microbeta scintillation counting method; format: cell-based
[7] = molecular target: D(2) dopamine receptor (Homo sapiens) (UniProt P14416); test: Displacement of [3H]-N-methylspiperone from human recombinant dopamine D2 receptor expressed in stable fibroblast cells incubated for 90 mins by microbeta scintillation counting method; format: cell-based
[8] = molecular target: Sodium-dependent dopamine transporter (Homo sapiens) (UniProt Q01959); test: Displacement of [3H]-Win35428 from human recombinant DAT receptor expressed in stable HEK cells incubated for 90 mins by microbeta scintillation counting method; format: cell-based
[9] = molecular target: Kappa-type opioid receptor (Homo sapiens) (UniProt P41145); test: Displacement of [3H]-U69593 from human recombinant KOR receptor expressed in stable HEK cells incubated for 90 mins by microbeta scintillation counting method; format: cell-based
[10] = molecular target: Histamine H1 receptor (Homo sapiens) (UniProt P35367); test: Displacement of [3H]-Pyrilamine from human recombinant histamine H1 receptor expressed in stable HEK cells incubated for 90 mins by microbeta scintillation counting method; format: cell-based
[11] = molecular target: Muscarinic acetylcholine receptor M4 (Homo sapiens) (UniProt P08173); test: Displacement of [3H]-QNB/[3H]-NMS from human recombinant muscarinic acetylcholine M4 receptor expressed in stable CHO cells incubated for 90 mins by microbeta scintillation counting method; format: cell-based
[12] = molecular target: Sigma non-opioid intracellular receptor 1 (Homo sapiens) (UniProt Q99720); test: Displacement of [3H]-Pentazocine from human recombinant sigma1 receptor expressed in HEKT cells incubated for 90 mins by microbeta scintillation counting method; format: cell-based
Sequence of Sigma non-opioid intracellular receptor 1 (Homo sapiens) (Q99720 whole entry): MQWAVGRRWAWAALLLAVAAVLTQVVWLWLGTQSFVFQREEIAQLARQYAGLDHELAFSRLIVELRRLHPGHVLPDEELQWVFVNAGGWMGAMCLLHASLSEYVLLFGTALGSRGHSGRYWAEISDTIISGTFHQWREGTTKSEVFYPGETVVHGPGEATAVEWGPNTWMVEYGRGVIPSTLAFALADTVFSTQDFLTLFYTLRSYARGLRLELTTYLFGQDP

Sequence of Sodium-dependent dopamine transporter (Homo sapiens) (Q01959 whole entry): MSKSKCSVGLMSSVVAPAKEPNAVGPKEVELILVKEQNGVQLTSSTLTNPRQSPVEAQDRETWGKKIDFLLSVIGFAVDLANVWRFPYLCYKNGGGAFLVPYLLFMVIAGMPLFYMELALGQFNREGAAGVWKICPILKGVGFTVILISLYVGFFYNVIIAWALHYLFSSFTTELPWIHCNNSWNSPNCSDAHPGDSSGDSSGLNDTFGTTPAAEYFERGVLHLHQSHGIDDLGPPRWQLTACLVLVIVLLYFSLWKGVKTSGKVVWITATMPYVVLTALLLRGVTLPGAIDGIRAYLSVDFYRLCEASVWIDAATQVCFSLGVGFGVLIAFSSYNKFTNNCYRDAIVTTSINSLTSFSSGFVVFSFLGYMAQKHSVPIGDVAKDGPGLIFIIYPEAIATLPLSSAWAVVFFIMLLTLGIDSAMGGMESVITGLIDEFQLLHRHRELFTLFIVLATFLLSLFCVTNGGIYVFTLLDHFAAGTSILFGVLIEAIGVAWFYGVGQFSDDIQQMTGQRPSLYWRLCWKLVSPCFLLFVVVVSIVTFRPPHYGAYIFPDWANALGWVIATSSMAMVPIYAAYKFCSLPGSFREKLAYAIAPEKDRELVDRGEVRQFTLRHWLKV
Sequence of 5-hydroxytryptamine receptor 1D (Homo sapiens) (P28221 whole entry): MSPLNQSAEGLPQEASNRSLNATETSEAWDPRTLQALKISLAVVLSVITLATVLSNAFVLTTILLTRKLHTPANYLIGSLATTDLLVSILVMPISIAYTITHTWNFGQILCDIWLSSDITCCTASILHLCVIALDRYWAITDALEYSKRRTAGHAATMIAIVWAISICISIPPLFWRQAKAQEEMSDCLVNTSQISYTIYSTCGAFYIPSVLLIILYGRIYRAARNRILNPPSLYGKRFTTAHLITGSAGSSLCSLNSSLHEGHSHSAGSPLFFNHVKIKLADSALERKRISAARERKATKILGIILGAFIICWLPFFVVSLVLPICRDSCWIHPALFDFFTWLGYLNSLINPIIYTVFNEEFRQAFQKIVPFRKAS
Sequence of Muscarinic acetylcholine receptor M4 (Homo sapiens) (P08173 whole entry): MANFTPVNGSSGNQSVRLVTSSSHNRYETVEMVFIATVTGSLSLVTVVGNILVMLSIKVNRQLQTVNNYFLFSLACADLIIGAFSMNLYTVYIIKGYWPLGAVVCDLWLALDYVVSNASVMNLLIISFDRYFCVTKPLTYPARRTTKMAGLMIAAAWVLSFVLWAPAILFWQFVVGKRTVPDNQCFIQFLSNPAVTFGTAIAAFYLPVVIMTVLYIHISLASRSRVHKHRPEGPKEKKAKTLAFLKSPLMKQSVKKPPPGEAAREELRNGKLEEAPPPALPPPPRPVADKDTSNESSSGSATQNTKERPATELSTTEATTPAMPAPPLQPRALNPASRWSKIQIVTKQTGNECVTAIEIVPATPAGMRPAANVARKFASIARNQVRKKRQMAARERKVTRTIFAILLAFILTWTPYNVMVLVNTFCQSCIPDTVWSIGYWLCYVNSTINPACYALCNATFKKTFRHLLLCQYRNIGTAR
Sequence of 5-hydroxytryptamine receptor 1A (Homo sapiens) (P08908 whole entry): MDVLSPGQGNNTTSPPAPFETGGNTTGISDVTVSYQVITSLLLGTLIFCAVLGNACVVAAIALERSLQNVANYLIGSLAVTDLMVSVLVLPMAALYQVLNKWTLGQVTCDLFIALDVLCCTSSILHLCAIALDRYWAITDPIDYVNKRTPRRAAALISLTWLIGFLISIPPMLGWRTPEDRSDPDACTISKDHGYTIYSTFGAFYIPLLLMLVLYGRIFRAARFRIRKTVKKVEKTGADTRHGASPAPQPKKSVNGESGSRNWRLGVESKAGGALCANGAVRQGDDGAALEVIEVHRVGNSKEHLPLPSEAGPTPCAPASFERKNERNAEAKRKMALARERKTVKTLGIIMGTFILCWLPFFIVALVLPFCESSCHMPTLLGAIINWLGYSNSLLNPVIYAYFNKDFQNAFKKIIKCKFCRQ
Sequence of Alpha-1D adrenergic receptor (Homo sapiens) (P25100 whole entry): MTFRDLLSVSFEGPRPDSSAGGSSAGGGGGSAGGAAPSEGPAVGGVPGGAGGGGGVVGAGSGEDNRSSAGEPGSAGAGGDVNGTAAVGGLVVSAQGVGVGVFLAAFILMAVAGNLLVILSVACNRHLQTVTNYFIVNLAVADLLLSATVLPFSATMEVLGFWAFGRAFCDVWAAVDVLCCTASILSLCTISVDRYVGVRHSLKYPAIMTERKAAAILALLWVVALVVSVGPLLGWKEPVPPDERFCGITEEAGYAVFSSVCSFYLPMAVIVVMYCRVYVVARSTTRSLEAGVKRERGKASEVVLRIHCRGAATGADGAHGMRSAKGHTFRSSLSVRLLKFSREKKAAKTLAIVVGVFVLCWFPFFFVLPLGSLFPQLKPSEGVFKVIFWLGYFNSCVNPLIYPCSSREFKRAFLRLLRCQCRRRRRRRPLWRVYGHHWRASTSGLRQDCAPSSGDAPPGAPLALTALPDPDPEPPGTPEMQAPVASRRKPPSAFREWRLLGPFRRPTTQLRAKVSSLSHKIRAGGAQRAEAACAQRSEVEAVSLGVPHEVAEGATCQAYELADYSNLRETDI
Sequence of Kappa-type opioid receptor (Homo sapiens) (P41145 whole entry): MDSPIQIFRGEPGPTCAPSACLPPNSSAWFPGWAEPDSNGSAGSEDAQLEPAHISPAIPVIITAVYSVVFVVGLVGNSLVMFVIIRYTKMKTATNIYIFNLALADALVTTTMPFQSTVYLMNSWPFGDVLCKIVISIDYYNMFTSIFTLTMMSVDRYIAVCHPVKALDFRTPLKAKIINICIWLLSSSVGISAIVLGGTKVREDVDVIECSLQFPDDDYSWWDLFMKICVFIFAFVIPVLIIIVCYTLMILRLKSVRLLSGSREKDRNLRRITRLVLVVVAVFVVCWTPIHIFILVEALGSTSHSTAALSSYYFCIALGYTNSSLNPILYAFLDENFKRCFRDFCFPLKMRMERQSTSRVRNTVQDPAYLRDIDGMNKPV
Sequence of Histamine H1 receptor (Homo sapiens) (P35367 whole entry): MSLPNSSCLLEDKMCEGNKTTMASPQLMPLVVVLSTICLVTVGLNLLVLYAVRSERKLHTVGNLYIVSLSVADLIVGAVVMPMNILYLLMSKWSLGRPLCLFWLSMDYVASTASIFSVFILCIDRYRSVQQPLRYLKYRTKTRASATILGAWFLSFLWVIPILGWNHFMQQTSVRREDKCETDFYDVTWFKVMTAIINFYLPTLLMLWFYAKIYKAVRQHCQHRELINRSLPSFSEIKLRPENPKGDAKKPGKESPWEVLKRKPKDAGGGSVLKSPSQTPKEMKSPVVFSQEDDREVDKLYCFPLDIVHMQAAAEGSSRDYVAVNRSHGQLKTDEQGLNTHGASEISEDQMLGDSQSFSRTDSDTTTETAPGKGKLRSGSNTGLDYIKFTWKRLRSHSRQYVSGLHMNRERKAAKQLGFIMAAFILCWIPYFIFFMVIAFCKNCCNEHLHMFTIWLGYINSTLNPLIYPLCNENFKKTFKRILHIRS
Sequence of D(2) dopamine receptor (Homo sapiens) (P14416 whole entry): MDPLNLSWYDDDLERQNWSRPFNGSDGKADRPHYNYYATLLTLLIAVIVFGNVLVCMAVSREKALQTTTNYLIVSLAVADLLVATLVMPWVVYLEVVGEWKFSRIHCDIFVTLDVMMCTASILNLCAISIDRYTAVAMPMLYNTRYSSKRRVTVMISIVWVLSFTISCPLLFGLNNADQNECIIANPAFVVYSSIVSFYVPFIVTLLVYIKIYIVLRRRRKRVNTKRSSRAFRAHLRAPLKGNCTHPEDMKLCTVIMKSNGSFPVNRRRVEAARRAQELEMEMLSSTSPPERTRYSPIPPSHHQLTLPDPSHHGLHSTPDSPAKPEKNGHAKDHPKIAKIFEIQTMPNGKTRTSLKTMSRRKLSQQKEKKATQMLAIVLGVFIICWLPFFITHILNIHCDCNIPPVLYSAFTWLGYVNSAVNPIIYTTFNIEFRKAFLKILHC
Sequence of Beta-3 adrenergic receptor (Homo sapiens) (P13945 whole entry, looked up): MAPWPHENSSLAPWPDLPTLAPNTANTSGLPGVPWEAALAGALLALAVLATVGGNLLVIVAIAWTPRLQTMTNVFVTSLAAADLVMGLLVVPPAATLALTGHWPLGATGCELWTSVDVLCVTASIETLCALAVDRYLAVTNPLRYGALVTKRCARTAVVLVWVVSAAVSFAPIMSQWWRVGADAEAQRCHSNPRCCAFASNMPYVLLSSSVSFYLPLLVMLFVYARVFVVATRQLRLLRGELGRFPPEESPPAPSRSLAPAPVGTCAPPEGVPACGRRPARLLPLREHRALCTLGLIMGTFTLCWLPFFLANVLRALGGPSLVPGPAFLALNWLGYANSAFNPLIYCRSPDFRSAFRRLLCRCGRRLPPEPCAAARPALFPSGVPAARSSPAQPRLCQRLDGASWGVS
Sequence of Beta-2 adrenergic receptor (Homo sapiens) (P07550 whole entry, looked up): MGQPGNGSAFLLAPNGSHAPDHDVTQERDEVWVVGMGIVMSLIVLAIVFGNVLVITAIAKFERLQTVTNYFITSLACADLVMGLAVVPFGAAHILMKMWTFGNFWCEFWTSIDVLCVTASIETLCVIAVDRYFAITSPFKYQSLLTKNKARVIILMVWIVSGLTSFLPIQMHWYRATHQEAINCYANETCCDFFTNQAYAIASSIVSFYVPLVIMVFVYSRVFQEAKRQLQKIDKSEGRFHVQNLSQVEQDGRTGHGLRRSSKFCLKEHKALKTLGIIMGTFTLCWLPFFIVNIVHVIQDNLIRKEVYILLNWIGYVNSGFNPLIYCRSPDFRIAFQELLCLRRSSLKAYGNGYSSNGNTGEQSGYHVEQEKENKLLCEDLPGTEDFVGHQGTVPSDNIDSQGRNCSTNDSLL

Structure (SMILES): Cn1c2cccc(=O)c-2nc2ccccc21 [PYOCYANIN]
- IC50 [1]: 3.54 mg/L (≈ 16.8 µM)
- inhibition [2]: inactive
- inhibition [3]: inactive
- inhibition [4]: inactive
- inhibition [5]: inactive
- inhibition [6]: inactive
- inhibition [7]: inactive
- inhibition [8]: inactive
- inhibition [9]: inactive
- inhibition [10]: inactive
- inhibition [11]: inactive
- inhibition [12]: inactive
